The source of these data is ChEMBL document CHEMBL4406810, “Modifications on the Amino-3,5-dicyanopyridine Core To Obtain Multifaceted Adenosine Receptor Ligands with Antineuropathic Activity” (J Med Chem, 2019).

As a reminder, the Emax is the greatest response seen or fitted, relative to the assay's reference. Broadly, the IC50 is the concentration needed to halve the response being measured. A word on the Ki: it is the dissociation constant of the complex between target and ligand, obtained from inhibition or displacement. The EC50 is the midpoint of the concentration-response curve. One may read the half-life as the time needed for the level to fall by half in the phase considered. A higher half-life goes with slow loss. For orientation: inhibition means how much of the control response was suppressed.

Data set [1] deals with T1, Adenosine receptor A1 (Homo sapiens) (UniProt P30542).
T1 sequence (whole entry): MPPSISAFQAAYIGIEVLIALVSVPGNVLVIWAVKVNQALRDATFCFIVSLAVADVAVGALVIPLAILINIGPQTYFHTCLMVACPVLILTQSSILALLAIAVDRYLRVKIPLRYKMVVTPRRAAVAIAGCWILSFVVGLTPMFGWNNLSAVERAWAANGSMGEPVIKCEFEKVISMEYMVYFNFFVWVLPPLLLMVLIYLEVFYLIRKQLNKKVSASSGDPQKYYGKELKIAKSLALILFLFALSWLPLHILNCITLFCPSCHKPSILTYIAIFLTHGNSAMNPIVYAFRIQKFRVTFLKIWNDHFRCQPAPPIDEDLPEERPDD
Description: Inverse agonist activity at human A1AR expressed in CHO cells assessed as increase in forskolin-stimulated cAMP production by alphascreen assay relative to DPCPX. It counts as functional, cell-based. The essentials:
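Compounds at 1 nM to 1 µM. cAMP rise measured by AlphaScreen. EC50 from sigmoid fit. […] Four independent experiments in triplicate.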
Background: cAMP levels reflect the balance of adenylyl cyclase and phosphodiesterase activity.

Data set [2] addresses T2, Adenosine receptor A2b (Homo sapiens, UniProt P29275).
T2 sequence (P29275 whole entry): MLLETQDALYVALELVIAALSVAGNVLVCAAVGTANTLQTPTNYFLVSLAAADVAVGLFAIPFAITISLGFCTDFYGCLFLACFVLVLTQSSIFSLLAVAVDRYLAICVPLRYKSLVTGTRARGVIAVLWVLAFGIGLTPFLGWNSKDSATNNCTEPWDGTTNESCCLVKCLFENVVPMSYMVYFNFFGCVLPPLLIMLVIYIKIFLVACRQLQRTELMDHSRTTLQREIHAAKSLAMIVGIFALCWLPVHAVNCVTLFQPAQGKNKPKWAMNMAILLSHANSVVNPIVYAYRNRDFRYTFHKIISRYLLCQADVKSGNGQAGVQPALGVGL
Description: Antagonist activity at human A2BR expressed in CHO cells assessed as inhibition of NECA-stimulated cAMP production by alphascreen assay. In kind it is functional, cell-based. In outline:
(§1)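 Compounds added at 1 nM to 1 µM final, with percent inhibition read at 1 µM. AlphaScreen cAMP read-out. IC50 by sigmoid non-linear regression. Four independent experiments in triplicate.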

The target of data set [3] is T3, Adenosine receptor A2a (Homo sapiens, UniProt P29274). Description: Antagonist activity at human A2AR expressed in CHO cells assessed as inhibition of CGS21680-stimulated cAMP production by alphascreen assay. It counts as functional, cell-based.
Data set [4] addresses T4, Adenosine receptor A1 (Homo sapiens, UniProt P30542).
T4 sequence (P30542 whole entry): T1 sequence (whole entry)
Description: Displacement of [3H]DPCPX from human A1AR expressed in CHO cell membranes measured after 90 mins by scintillation counting method. In outline: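 Nonspecific binding with 1 µM DPCPX. GF/B filtration and scintillation counting. Ki by Cheng–Prusoff. Inhibition % at 1 µM. Four experiments in triplicate.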
In general terms: Displacement assays read how much labelled ligand stays bound in the presence of the test substance.

For data set [5], the system named is Mus musculus. In words: Antinociceptive activity in CD-1 albino mouse model of oxaliplatin-induced neuropathic pain assessed as increase in licking latency at 1 mg/kg, po treated on day 15 post oxaliplatin treatment and measured at 15 to 60 mins post dose by cold plate test. It counts as functional, organism-based. In outline:
(§2)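 Male CD-1 mice (22–25 g) given oxaliplatin 2.4 mg/kg i.p. in 5% glucose on days 1-2, 5-9 and 12-14. On day 15, single oral dose (test compounds in 1% CMC). Cold plate at 4 °C, latency to paw licking or lifting, 60 s cut-off, read 15–60 min post dose. 10 mice/group in two sets. ANOVA with Bonferroni.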

In data set [6] the test system is Mus musculus. Description: Antinociceptive activity in CD-1 albino mouse model of oxaliplatin-induced neuropathic pain assessed as increase in licking latency at 0.3 mg/kg, po treated on day 15 post oxaliplatin treatment and measured at 15 to 60 mins post dose by cold plate test. It counts as functional, organism-based. The essentials: as §2
Another data set concerns the target T5, Adenosine receptor A3 (Homo sapiens, UniProt P0DMS8).
T5 sequence (P0DMS8 whole entry): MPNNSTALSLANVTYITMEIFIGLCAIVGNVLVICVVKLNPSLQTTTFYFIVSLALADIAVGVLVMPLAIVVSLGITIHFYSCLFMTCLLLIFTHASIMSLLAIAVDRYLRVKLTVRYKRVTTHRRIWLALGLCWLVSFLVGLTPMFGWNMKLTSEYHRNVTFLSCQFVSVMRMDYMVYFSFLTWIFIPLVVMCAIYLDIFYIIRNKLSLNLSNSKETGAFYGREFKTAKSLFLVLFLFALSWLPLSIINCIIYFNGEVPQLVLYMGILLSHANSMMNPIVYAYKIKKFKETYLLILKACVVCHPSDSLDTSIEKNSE
In words: Displacement of [125I]ABMECA from human A3R expressed in CHO cell membranes measured after 120 mins by scintillation counting method. The essentials: (§3)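 Nonspecific binding with 1 µM AB-MECA. GF/B filtration and counting. Ki via Cheng–Prusoff. Percent inhibition at 1 µM. Four experiments in triplicate.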

Data set [7] deals with T6, Adenosine receptor A2b (Homo sapiens) (UniProt P29275).
T6 sequence (whole entry): T2 sequence (P29275 whole entry)
Description: Agonist activity at human A2B expressed in CHO cells assessed as stimulation of cAMP production at 1 uM by alphascreen assay relative to NECA. In kind it is functional, cell-based. The essentials:
(§4)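 Compounds tested alone at final 1 nM to 1 µM. cAMP measured by AlphaScreen. Efficacy taken at 1 µM relative to NECA 1 µM (=100%). Four independent experiments in triplicate.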

Data set [8] deals with T4, Adenosine receptor A1. In words: Inverse agonist activity at human A1AR expressed in CHO cells assessed as increase in forskolin-stimulated cAMP production by alphascreen assay. In kind it is functional, cell-based. The essentials:
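Compounds at 1 nM to 1 µM. cAMP rise measured by AlphaScreen. EC50 from sigmoid fit. Four independent experiments in triplicate.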

In another data set the test system is CHO. Description: Effect on cAMP level in wild-type CHO cells at 0.001 to 1 uM by alphascreen assay. It counts as functional, cell-based. Particulars: Cricetulus griseus. The essentials: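 Compounds at 1 nM to 1 µM final concentrations. cAMP quantified with AlphaScreen kit. Four independent experiments, each in triplicate.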
Data set [9] deals with T3, Adenosine receptor A2a. Description: Displacement of [3H]ZM241385 from human A2AR expressed in CHO cell membranes measured after 60 mins by scintillation counting method. The essentials: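 Nonspecific binding defined with 1 µM ZM241385. Filtered on GF/B, scintillation counted. Ki by Cheng–Prusoff. Percent inhibition at 1 µM. Four experiments in triplicate.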
For data set [10], the target named is T2, Adenosine receptor A2b. Description: Agonist activity at human A2B expressed in CHO cells assessed as stimulation of cAMP production by alphascreen assay. It counts as functional, cell-based. In outline:
as §4

A short description of data set [11]: Half life in Sprague-Dawley rat plasma at 1 uM by LC-MS/MS analysis. In kind it is ADME, cell-free. In outline: (§5)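 Analyte spiked at 1 µM into human plasma or heparinized Sprague-Dawley male rat plasma (or PBS). Incubated at 37°C for 0, 30, 60, 120 min in triplicate. Internal standard added, centrifuged, dried, reconstituted. Quantified by LC-MS/MS (ESI negative, MRM) against a 0–1 µM calibration. Half-life from concentration-time profile.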

Data set [12] can be described thus: Half life in human plasma at 1 uM by LC-MS/MS analysis. In kind it is ADME, cell-free. In outline:
as §5

Data set [13] deals with T7, Adenosine receptor A3 (Homo sapiens) (UniProt P0DMS8).
T7 sequence (whole entry): T5 sequence (P0DMS8 whole entry)
In words: Displacement of [125I]ABMECA from human A3R expressed in CHO cell membranes at 1 uM measured after 120 mins by scintillation counting method relative to control. The essentials:
as §3

In data set [14] the test system is Mus musculus. Description: Antinociceptive activity in CD-1 albino mouse model of oxaliplatin-induced neuropathic pain assessed as increase in licking latency at 0.3 mg/kg, po treated on day 15 post oxaliplatin treatment and measured at 15 to 60 mins post dose in presence of alpha7 nAChR antagonist methyllycaconitine by cold plate test. In kind it is functional, organism-based. The essentials:
(§6)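 Oxaliplatin neuropathy in male CD-1 mice (2.4 mg/kg i.p., 10 injections, days 1-14). Day 15: mecamylamine 2 mg/kg i.p. or methyllycaconitine 6 mg/kg i.p. given 15 min before the oral dose. Cold plate (4 °C) licking/lifting latency with 60 s cut-off, measured over time after dosing. 10 mice/group, two sets.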

The test system of data set [15] is Mus musculus. Description: Antinociceptive activity in CD-1 albino mouse model of oxaliplatin-induced neuropathic pain assessed as increase in licking latency at 0.1 to 0.3 mg/kg, po treated on day 15 post oxaliplatin treatment and measured at 15 to 45 mins post dose by cold plate test. In kind it is functional, organism-based. The essentials: as §2
Data set [16] has as its system Mus musculus. In words: Antinociceptive activity in CD-1 albino mouse model of oxaliplatin-induced neuropathic pain assessed as increase in licking latency at 0.3 mg/kg, po treated on day 15 post oxaliplatin treatment and measured at 15 to 60 mins post dose in presence of nonspecific nAChR antagonist mecamylamine by cold plate test. In kind it is functional, organism-based. The essentials: as §6

Data set [17] deals with T6, Adenosine receptor A2b (Homo sapiens). Description: Antagonist activity at human A2BR expressed in CHO cells assessed as inhibition of NECA-stimulated cAMP production at 1 uM by alphascreen assay relative to control. It counts as functional, cell-based. In outline: as §1
Data set [18] deals with Mus musculus. In words: Antinociceptive activity in CD-1 albino mouse model of oxaliplatin-induced neuropathic pain assessed as increase in licking latency at 0.01 to 0.3 mg/kg, po treated on day 15 post oxaliplatin treatment and measured at 15 to 45 mins post dose by cold plate test. In kind it is functional, organism-based. The essentials: as §2

The source made the active and inactive calls.

T3 sequence (P29274 whole entry): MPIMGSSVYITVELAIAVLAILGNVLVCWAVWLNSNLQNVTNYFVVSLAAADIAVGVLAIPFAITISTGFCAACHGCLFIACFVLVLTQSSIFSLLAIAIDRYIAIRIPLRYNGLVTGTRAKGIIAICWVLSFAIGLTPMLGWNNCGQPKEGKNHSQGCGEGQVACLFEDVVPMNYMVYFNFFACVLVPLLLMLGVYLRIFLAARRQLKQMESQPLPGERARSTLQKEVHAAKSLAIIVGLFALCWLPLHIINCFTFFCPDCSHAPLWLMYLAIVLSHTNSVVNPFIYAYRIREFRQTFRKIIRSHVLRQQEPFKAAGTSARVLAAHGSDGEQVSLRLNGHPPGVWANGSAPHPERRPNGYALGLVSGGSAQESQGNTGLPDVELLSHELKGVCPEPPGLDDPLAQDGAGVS

For `N#Cc1c(N)nc(SCc2cccc(C(N)=O)c2)c(C#N)c1-c1ccco1`, the Emax in [1] turned out to be 31%. Further, the results for the IC50 on Adenosine receptor A2b [2] and on Adenosine receptor A2a [3] were 13 nM and 58 nM, respectively. The figures for the inhibition constant (Ki) at Adenosine receptor A1 [4], on Adenosine receptor A3 and at Adenosine receptor A2a [9] were 1.32 nM, 326 nM and 67 nM, respectively. Further, the outcome in the data set on Mus musculus [5] was Active. The outcome in the data set with Mus musculus [6] and with CHO was inactive. Besides, the Efficacy in data set [7] stood at 6%. The EC50 was 2.84 nM on Adenosine receptor A1 [8] and more than 1000 nM at Adenosine receptor A2b [10].
`COC(=O)c1cccc(CSc2nc(N)c(C#N)c(-c3ccco3)c2C#N)c1`: the Emax in data set [1] turned out to be 35%. In addition, the IC50 on Adenosine receptor A2a [3] was found to be 313 nM. Also, the half-life at 1 µM in data set [11] and in data set [12] was not below 4 h each time. Moreover, the figures for the Ki on Adenosine receptor A1 [4] and at Adenosine receptor A2a [9] were 7.22 nM and 68 nM, respectively. For the same compound, the inhibition in [13] turned out to be 26%; in data set [17], 25%. Moreover, in data set [7], the Efficacy was found to be 7%. Besides, the EC50 at Adenosine receptor A1 [8] was 1.43 nM; on Adenosine receptor A2b [10], more than 1000 nM. Moreover, the outcome in the data set with Mus musculus [14], in the data set with Mus musculus [16] and in the data set with CHO was inactive. In addition, the result in the data set with Mus musculus [15] was Active.
On to `N#Cc1c(N)nc(SCc2cccc(CO)c2)c(C#N)c1-c1ccco1`, for which, in data set [1], the Emax worked out at 98%. Further, the result in the data set on Mus musculus [18] was Active. Moreover, the values for the IC50 at Adenosine receptor A2b [2] and at Adenosine receptor A2a [3] were 152 nM and 22 nM, respectively. Besides, the values for the Ki on Adenosine receptor A1 [4] and at Adenosine receptor A2a [9] were 0.98 nM and 31 nM, respectively. Besides, the inhibition in [13] amounted to 25%. Also, the Efficacy in data set [7] came out at 4%. The EC50 on Adenosine receptor A1 [8] was 4.97 nM; at Adenosine receptor A2b [10] it was more than 1000 nM. For the same compound, the outcome in the data set with Mus musculus [14], in the data set on Mus musculus [16] and in the data set with CHO was inactive.
